# Calls of active or inactive are those of the source. The calls are words filed in the database; no cut-off is given here.
# Biological target: T1, P2X purinoceptor 4 (Homo sapiens) (UniProt Q99571)
# T1 sequence (whole entry): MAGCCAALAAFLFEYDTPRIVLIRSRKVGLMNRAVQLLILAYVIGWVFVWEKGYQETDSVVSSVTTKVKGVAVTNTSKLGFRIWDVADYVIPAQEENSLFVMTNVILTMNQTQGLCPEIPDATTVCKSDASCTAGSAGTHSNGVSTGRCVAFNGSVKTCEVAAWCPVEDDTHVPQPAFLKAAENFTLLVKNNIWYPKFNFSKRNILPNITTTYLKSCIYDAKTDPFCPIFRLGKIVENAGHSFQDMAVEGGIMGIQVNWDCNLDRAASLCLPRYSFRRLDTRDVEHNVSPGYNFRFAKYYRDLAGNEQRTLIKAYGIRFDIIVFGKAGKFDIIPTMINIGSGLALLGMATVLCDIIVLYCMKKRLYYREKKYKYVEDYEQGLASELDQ
# Assay: Negative allosteric modulation of human P2X4 receptor expressed in human 1321N1 cells assessed as reduction in ATP-induced cytosolic calcium influx at 3 to 30 uM
# Assay type: cell-based
# Method in brief: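 1321N1 astrocytoma cells stably expressing human P2X4. Full ATP concentration–response curves (10^-8 to 10^-3 M) for intracellular calcium, recorded without inhibitor and with three fixed modulator levels (3, 10, 30). ATP EC50 and maximal effect (Emax, %) were derived for each condition.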
row,Activity,SMILES
1,Active,CC(C)N(C(=O)N1c2ccccc2C=Cc2ccccc21)C(C)C

# Biological target: T2, P2X purinoceptor 4 (Mus musculus) (UniProt Q9JJX6)
# T2 sequence (whole entry): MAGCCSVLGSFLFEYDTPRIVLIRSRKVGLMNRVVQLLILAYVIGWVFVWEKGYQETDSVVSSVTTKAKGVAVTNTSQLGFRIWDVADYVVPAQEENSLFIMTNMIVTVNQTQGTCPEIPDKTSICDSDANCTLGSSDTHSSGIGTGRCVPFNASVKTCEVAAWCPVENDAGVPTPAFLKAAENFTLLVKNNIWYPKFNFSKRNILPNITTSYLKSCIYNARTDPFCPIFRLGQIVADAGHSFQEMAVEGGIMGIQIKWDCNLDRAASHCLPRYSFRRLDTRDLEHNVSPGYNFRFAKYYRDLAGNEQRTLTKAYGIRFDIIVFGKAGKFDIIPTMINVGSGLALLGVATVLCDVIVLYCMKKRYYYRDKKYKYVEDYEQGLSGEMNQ
# Assay: Antagonist activity at mouse P2X4 receptor assessed as inhibition of ATP-induced cytosolic calcium influx at 100 uM preincubated for 30 mins followed by ATP addition by Fluo-4 AM dye-based fluorescence assay
row,inhibition,SMILES
1,27%,CCN(CC)C(=O)N1c2ccccc2C=Cc2ccccc21
2,38%,CCCN(CCC)C(=O)N1c2ccccc2C=Cc2ccccc21

# System: not listed separately
# Assay: Selectivity ratio of IC50 for mouse P2X4 receptor to IC50 for human P2X4 receptor
row,Ratio IC50,SMILES
1,3,CC(C)N(C(=O)N1c2ccccc2C=Cc2ccccc21)C(C)C
2,3,O=C(NC1CCCCC1)N1c2ccccc2C=Cc2ccccc21
3,3,O=C(N1CCCC1)N1c2ccccc2C=Cc2ccccc21
4,3,O=C(N1CCCCC1)N1c2ccccc2C=Cc2ccccc21
5,3,CCCN(CCC)C(=O)N1c2ccccc2C=Cc2ccccc21

# Biological target: T3, P2X purinoceptor 4 (Rattus norvegicus, UniProt P51577)
# T3 sequence (P51577 whole entry): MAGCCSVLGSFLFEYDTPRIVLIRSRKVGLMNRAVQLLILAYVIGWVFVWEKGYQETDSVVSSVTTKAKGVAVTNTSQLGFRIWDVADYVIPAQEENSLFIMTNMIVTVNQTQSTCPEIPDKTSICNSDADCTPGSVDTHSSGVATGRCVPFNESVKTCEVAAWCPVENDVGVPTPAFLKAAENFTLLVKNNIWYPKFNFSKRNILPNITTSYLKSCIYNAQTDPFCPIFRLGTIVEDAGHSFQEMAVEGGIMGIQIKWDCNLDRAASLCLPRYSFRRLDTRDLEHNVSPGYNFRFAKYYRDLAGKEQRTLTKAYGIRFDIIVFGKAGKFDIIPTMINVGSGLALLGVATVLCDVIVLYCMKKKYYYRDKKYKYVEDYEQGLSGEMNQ
# Assay: Antagonist activity at rat P2X4 receptor assessed as inhibition of ATP-induced calcium influx preincubated for 30 mins followed by ATP addition by Fluo-4 AM dye-based fluorescence assay
row,IC50,SMILES
1,54.6 µM,CC(C)N(C(=O)N1c2ccccc2C=Cc2ccccc21)C(C)C
2,109 µM,O=C(NC1CCCCC1)N1c2ccccc2C=Cc2ccccc21
3,43 µM,CCN(CC)C(=O)N1c2ccccc2C=Cc2ccccc21
4,69.3 µM,O=C(N1CCCC1)N1c2ccccc2C=Cc2ccccc21
5,95.8 µM,O=C(N1CCCCC1)N1c2ccccc2C=Cc2ccccc21
6,35.9 µM,CCCN(CCC)C(=O)N1c2ccccc2C=Cc2ccccc21

# Biological target: T4, P2X purinoceptor 7 (Homo sapiens) (UniProt Q99572)
# T4 sequence (whole entry): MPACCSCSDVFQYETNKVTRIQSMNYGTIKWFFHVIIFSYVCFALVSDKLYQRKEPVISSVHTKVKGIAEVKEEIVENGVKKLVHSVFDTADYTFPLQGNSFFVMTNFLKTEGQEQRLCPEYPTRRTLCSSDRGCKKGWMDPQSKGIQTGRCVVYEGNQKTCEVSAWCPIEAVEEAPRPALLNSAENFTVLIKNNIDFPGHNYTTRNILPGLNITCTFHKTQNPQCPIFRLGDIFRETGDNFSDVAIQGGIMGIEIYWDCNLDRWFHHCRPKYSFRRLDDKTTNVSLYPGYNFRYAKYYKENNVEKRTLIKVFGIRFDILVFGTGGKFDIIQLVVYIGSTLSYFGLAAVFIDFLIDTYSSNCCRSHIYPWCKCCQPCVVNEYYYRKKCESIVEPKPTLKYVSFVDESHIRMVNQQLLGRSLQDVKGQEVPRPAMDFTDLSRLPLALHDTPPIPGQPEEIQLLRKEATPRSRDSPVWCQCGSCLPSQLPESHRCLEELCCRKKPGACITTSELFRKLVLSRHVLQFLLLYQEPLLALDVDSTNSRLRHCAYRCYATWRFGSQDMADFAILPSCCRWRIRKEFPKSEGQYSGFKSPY
# Assay: Antagonist activity at human P2X7 receptor expressed in human 1321N1 cells assessed as inhibition of ATP-induced cytosolic calcium influx at 100 uM preincubated for 30 mins followed by ATP addition by Fluo-4 AM dye-based fluorescence assay
# Assay type: cell-based
row,inhibition,SMILES
1,33%,O=C(N1CCCC1)N1c2ccccc2C=Cc2ccccc21
2,-10%,O=C(N1CCCCC1)N1c2ccccc2C=Cc2ccccc21

# Biological target: T1, P2X purinoceptor 4 (Homo sapiens)
# Assay: Antagonist activity at human P2X4 receptor expressed in human 1321N1 cells assessed as inhibition of ATP-induced cytosolic calcium influx at 100 uM preincubated for 30 mins followed by ATP addition by Fluo-4 AM dye-based fluorescence assay
# Assay type: cell-based
# Method in brief: (§1)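 Human P2X4 stably transfected into 1321N1 astrocytoma cells. Inhibition of ATP-induced calcium influx measured as in earlier work. Compounds were first screened at a single high concentration, chosen according to their solubility.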
row,inhibition,SMILES
1,100%,O=C(NC1CCCCC1)N1c2ccccc2C=Cc2ccccc21
2,95%,CCN(CC)C(=O)N1c2ccccc2C=Cc2ccccc21
3,98%,O=C(N1CCCC1)N1c2ccccc2C=Cc2ccccc21
4,72%,O=C(N1CCCCC1)N1c2ccccc2C=Cc2ccccc21

# Biological target: T5, P2X purinoceptor 7 (Homo sapiens, UniProt Q99572)
# T5 sequence (Q99572 whole entry): T4 sequence (whole entry)
# Assay: Antagonist activity at human P2X7 receptor expressed in human 1321N1 cells assessed as inhibition of ATP-induced cytosolic calcium influx preincubated for 30 mins followed by ATP addition by Fluo-4 AM dye-based fluorescence assay
# Assay type: cell-based
row,IC50,SMILES
1,95.2 µM,CC(C)N(C(=O)N1c2ccccc2C=Cc2ccccc21)C(C)C
2,40.8 µM,O=C(NC1CCCCC1)N1c2ccccc2C=Cc2ccccc21
3,69.8 µM,CCN(CC)C(=O)N1c2ccccc2C=Cc2ccccc21
4,> 100 µM,O=C(N1CCCC1)N1c2ccccc2C=Cc2ccccc21
5,> 100 µM,O=C(N1CCCCC1)N1c2ccccc2C=Cc2ccccc21
6,> 100 µM,CCCN(CCC)C(=O)N1c2ccccc2C=Cc2ccccc21

# Biological target: T1, P2X purinoceptor 4 (Homo sapiens)
# Assay: Antagonist activity at human P2X4 receptor expressed in human 1321N1 cells assessed as inhibition of ATP-induced cytosolic calcium influx at 10 uM preincubated for 30 mins followed by ATP addition by Fluo-4 AM dye-based fluorescence assay
# Assay type: cell-based
# Method in brief: as §1
row,inhibition,SMILES
1,71%,CC(C)N(C(=O)N1c2ccccc2C=Cc2ccccc21)C(C)C
2,49%,CCCN(CCC)C(=O)N1c2ccccc2C=Cc2ccccc21
